Several values for one entry are separate records, joined by “and”; a condition that tells them apart may be missing. Equal entries are not always repeated.
Tested on: U2OS
Test: Multiplex assay against U2OS
Format: toxicity, cell-based
Settings: human
Outline: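 Cells were classed with CellPathfinder machine-learning gating, first as Hoechst high-intensity objects or normal cells, then (normal cells) as healthy, pyknosed or fragmented nuclei, and finally (pyknosed cells) as mitotic or apoptotic. Staining of live cells at seeding used Hoechst33342, BioTracker Green Microtubule Cytoskeleton Dye, MitoTracker Red and Annexin V Alexa Fluor 680, with imaging on a CQ1 microscope at 37°C and 5% CO2 after compound addition. Tubulin, mitochondrial-mass and membrane-permeability phenotypes are per cents of healthy-nucleus cells.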

[1] = 12 h, 1 µM, compound concentration 1 uM, replicate 1
[2] = 12 h, 1 µM, compound concentration 1 uM, replicate 2
[3] = 12 h, 10 µM, compound concentration 10 uM, replicate 1
[4] = 12 h, 10 µM, compound concentration 10 uM, replicate 2
[5] = 24 h, 1 µM, compound concentration 1 uM, replicate 1
[6] = 24 h, 1 µM, compound concentration 1 uM, replicate 2
[7] = 24 h, 10 µM, compound concentration 10 uM, replicate 1
[8] = 24 h, 10 µM, compound concentration 10 uM, replicate 2
[9] = 48 h, 1 µM, compound concentration 1 uM, replicate 1
[10] = 48 h, 1 µM, compound concentration 1 uM, replicate 2
[11] = 48 h, 10 µM, compound concentration 10 uM, replicate 1
[12] = 48 h, 10 µM, compound concentration 10 uM, replicate 2

CN1CCCC(n2nc(Cc3ccc(Cl)cc3)c3ccccc3c2=O)CC1.Cl (stereo unspecified) [AZELASTINE HYDROCHLORIDE]
Population Apoptotic (%) [1]: 42%
Population Fragmented Nuclei (%) [1]: 12%
Population Healthy Nuclei (%) [1]: 71%
Population Hoechst High Intensity Objects (%) [1]: 8%
Population Membrane Permeable-Phenotype (%) [1]: 11%
Population Mitochondria Different-Phenotype (%) [1]: 64%
Population Mitotic Cells (%) [1]: 57%
Population Normal (%) [1]: 91%
Population Pyknosed Nuclei (%) [1]: 16%
Population Tubulin-Different-Phenotype (%) [1]: 70%
Total Cell Count [1]: 95
Population Apoptotic (%) [2]: 25%
Population Fragmented Nuclei (%) [2]: 6%
Population Healthy Nuclei (%) [2]: 84%
Population Hoechst High Intensity Objects (%) [2]: 11%
Population Membrane Permeable-Phenotype (%) [2]: 7%
Population Mitochondria Different-Phenotype (%) [2]: 57%
Population Mitotic Cells (%) [2]: 75%
Population Normal (%) [2]: 88%
Population Pyknosed Nuclei (%) [2]: 8%
Population Tubulin-Different-Phenotype (%) [2]: 68%
Total Cell Count [2]: 51
Population Apoptotic (%) [3]: 63%
Population Fragmented Nuclei (%) [3]: 18%
Population Healthy Nuclei (%) [3]: 52%
Population Hoechst High Intensity Objects (%) [3]: 12%
Population Membrane Permeable-Phenotype (%) [3]: 77%
Population Mitochondria Different-Phenotype (%) [3]: 97%
Population Mitotic Cells (%) [3]: 36%
Population Normal (%) [3]: 87%
Population Pyknosed Nuclei (%) [3]: 28%
Population Tubulin-Different-Phenotype (%) [3]: 97%
Total Cell Count [3]: 87
Population Apoptotic (%) [4]: 57%
Population Fragmented Nuclei (%) [4]: 14%
Population Healthy Nuclei (%) [4]: 70%
Population Hoechst High Intensity Objects (%) [4]: 4%
Population Membrane Permeable-Phenotype (%) [4]: 84%
Population Mitochondria Different-Phenotype (%) [4]: 98%
Population Mitotic Cells (%) [4]: 42%
Population Normal (%) [4]: 95%
Population Pyknosed Nuclei (%) [4]: 15%
Population Tubulin-Different-Phenotype (%) [4]: 100%
Total Cell Count [4]: 96
Population Apoptotic (%) [5]: 33%
Population Fragmented Nuclei (%) [5]: 16%
Population Healthy Nuclei (%) [5]: 65%
Population Hoechst High Intensity Objects (%) [5]: 5%
Population Membrane Permeable-Phenotype (%) [5]: 5%
Population Mitochondria Different-Phenotype (%) [5]: 70%
Population Mitotic Cells (%) [5]: 66%
Population Normal (%) [5]: 94%
Population Pyknosed Nuclei (%) [5]: 17%
Population Tubulin-Different-Phenotype (%) [5]: 68%
Total Cell Count [5]: 108
Population Apoptotic (%) [6]: 50%
Population Fragmented Nuclei (%) [6]: 7%
Population Healthy Nuclei (%) [6]: 76%
Population Hoechst High Intensity Objects (%) [6]: 8%
Population Membrane Permeable-Phenotype (%) [6]: 10%
Population Mitochondria Different-Phenotype (%) [6]: 57%
Population Mitotic Cells (%) [6]: 50%
Population Normal (%) [6]: 91%
Population Pyknosed Nuclei (%) [6]: 15%
Population Tubulin-Different-Phenotype (%) [6]: 50%
Total Cell Count [6]: 57
Population Apoptotic (%) [7]: 90%
Population Fragmented Nuclei (%) [7]: 29%
Population Healthy Nuclei (%) [7]: 46%
Population Hoechst High Intensity Objects (%) [7]: 10%
Population Membrane Permeable-Phenotype (%) [7]: 95%
Population Mitochondria Different-Phenotype (%) [7]: 97%
Population Mitotic Cells (%) [7]: 9%
Population Normal (%) [7]: 89%
Population Pyknosed Nuclei (%) [7]: 24%
Population Tubulin-Different-Phenotype (%) [7]: 100%
Total Cell Count [7]: 99
Population Apoptotic (%) [8]: 95%
Population Fragmented Nuclei (%) [8]: 16%
Population Healthy Nuclei (%) [8]: 58%
Population Hoechst High Intensity Objects (%) [8]: 4%
Population Membrane Permeable-Phenotype (%) [8]: 98%
Population Mitochondria Different-Phenotype (%) [8]: 100%
Population Mitotic Cells (%) [8]: 4%
Population Normal (%) [8]: 95%
Population Pyknosed Nuclei (%) [8]: 25%
Total Cell Count [8]: 96
Population Apoptotic (%) [9]: 54%
Population Fragmented Nuclei (%) [9]: 15%
Population Healthy Nuclei (%) [9]: 67%
Population Hoechst High Intensity Objects (%) [9]: 6%
Population Membrane Permeable-Phenotype (%) [9]: 5%
Population Mitochondria Different-Phenotype (%) [9]: 37%
Population Mitotic Cells (%) [9]: 45%
Population Normal (%) [9]: 93%
Population Pyknosed Nuclei (%) [9]: 16%
Population Tubulin-Different-Phenotype (%) [9]: 53%
Total Cell Count [9]: 143
Population Apoptotic (%) [10]: 50%
Population Fragmented Nuclei (%) [10]: 11%
Population Healthy Nuclei (%) [10]: 74%
Population Hoechst High Intensity Objects (%) [10]: 7%
Population Membrane Permeable-Phenotype (%) [10]: 16%
Population Mitochondria Different-Phenotype (%) [10]: 41%
Population Mitotic Cells (%) [10]: 50%
Population Normal (%) [10]: 92%
Population Pyknosed Nuclei (%) [10]: 14%
Population Tubulin-Different-Phenotype (%) [10]: 47%
Total Cell Count [10]: 77
Population Apoptotic (%) [11]: 87%
Population Fragmented Nuclei (%) [11]: 23%
Population Healthy Nuclei (%) [11]: 39%
Population Hoechst High Intensity Objects (%) [11]: 11%
Population Membrane Permeable-Phenotype (%) [11]: 93%
Population Mitochondria Different-Phenotype (%) [11]: 100%
Population Mitotic Cells (%) [11]: 12%
Population Normal (%) [11]: 88%
Population Pyknosed Nuclei (%) [11]: 36%
Total Cell Count [11]: 95
Population Apoptotic (%) [12]: 93%
Population Fragmented Nuclei (%) [12]: 22%
Population Healthy Nuclei (%) [12]: 48%
Population Hoechst High Intensity Objects (%) [12]: 5%
Population Membrane Permeable-Phenotype (%) [12]: 98%
Population Mitochondria Different-Phenotype (%) [12]: 98%
Population Mitotic Cells (%) [12]: 6%
Population Normal (%) [12]: 94%
Population Pyknosed Nuclei (%) [12]: 29%
Population Tubulin-Different-Phenotype (%) [12]: 100%
Total Cell Count [12]: 119

O=C(NCCN1CCOCC1)c1ccc2c(c1)C(=O)c1ccc(Nc3ccc(F)c(NC(=O)c4ccccc4)c3)cc1CC2 [FS-694]
Population Apoptotic (%) [3]: 75% and 25%
Population Healthy Nuclei (%) [3]: 83% and 54%
Population Membrane Permeable-Phenotype (%) [3]: 67% and 52%
Population Mitochondria Different-Phenotype (%) [3]: 18% and 50%
Population Mitotic Cells (%) [3]: 25% and 74%
Population Normal (%) [3]: 95% and 53%
Population Pyknosed Nuclei (%) [3]: 8% and 13%
Population Tubulin-Different-Phenotype (%) [3]: 48% and 88%
Total Cell Count [3]: 178 and 187
Population Fragmented Nuclei (%) [4]: 40% and 27%
Population Healthy Nuclei (%) [4]: 47% and 65%
Population Membrane Permeable-Phenotype (%) [4]: 53% and 54%
Population Mitotic Cells (%) [4]: 60% and 90%
Population Normal (%) [4]: 47% and 90%
Population Pyknosed Nuclei (%) [4]: 11% and 7%
Total Cell Count [4]: 150 and 127
Population Apoptotic (%) [7]: 37% and 42%
Population Healthy Nuclei (%) [7]: 48% and 84%
Population Membrane Permeable-Phenotype (%) [7]: 54% and 41%
Population Mitotic Cells (%) [7]: 62% and 57%
Population Normal (%) [7]: 55% and 95%
Population Pyknosed Nuclei (%) [7]: 23% and 8%
Total Cell Count [7]: 224 and 170
Population Apoptotic (%) [8]: 50%
Population Fragmented Nuclei (%) [8]: 45% and 17%
Population Healthy Nuclei (%) [8]: 39% and 76%
Population Membrane Permeable-Phenotype (%) [8]: 62% and 37%
Population Mitotic Cells (%) [8]: 50%
Population Normal (%) [8]: 47% and 91%
Population Pyknosed Nuclei (%) [8]: 14% and 5%
Total Cell Count [8]: 160 and 131

— ChEMBL document CHEMBL4689842, “EUbOPEN Chemogenomics Library wave 1” (2021)
